Assay results as given in publication PMC3270411 (Chemistry & biology, 2012).

Tests used:
p38a = p38a (Homo sapiens, UniProt Q16539); experiment: KiNativ cellular kinase profiling; assay type: cell-based; conditions: A375 cells, 1 μM, 3 hours
DNAPK = DNAPK (Homo sapiens, UniProt P78527); experiment: KiNativ cellular kinase profiling; assay type: cell-based; conditions: A375 cells, 1 μM, 3 hours, labeling site ATP
JNK = experiment: pulse-chase ATP-biotin binding kinetics assay in A375 cells; assay type: cell-based; conditions: same pulse-chase protocol
How it was run: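 A375 cells treated with 1 μM test compound for 1–5 h, then washed three times in PBS. Lysed in NP-40/CHAPS buffer for 30 min at 4°C, cleared, and gel-filtered into HEPES kinase buffer (about 5–15 mg/ml protein). Lysate labelled with 5 μM ATP-biotin probe for 1 h, reduced with DTT, alkylated with iodoacetamide, and pulled down on streptavidin for 2 h. Read-out: SDS-PAGE and JNK immunoblot.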

PIP4K2C = target: T1, PIP4K2C (Homo sapiens, UniProt Q8TBX8); experiment: KiNativ cellular kinase profiling; assay type: cell-based; conditions: A375 cells, 1 μM, 3 hours, labeling site ATP
T1 sequence (Q8TBX8 1-421): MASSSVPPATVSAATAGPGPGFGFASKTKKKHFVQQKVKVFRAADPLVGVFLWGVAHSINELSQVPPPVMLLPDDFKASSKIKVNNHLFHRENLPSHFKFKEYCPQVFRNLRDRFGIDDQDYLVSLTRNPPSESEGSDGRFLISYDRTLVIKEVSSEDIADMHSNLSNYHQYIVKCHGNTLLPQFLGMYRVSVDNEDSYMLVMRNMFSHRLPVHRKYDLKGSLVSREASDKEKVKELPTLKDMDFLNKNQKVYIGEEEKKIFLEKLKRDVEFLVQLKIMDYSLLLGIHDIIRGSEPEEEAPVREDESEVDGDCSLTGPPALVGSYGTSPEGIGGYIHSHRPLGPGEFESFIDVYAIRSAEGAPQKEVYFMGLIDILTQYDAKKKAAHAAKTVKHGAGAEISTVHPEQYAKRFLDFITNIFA

PIK3C3 = PIK3C3 (Homo sapiens, UniProt Q8NEB9); experiment: KiNativ cellular kinase profiling; assay type: cell-based; conditions: A375 cells, 1 μM, 3 hours, PIK3C3, labeling site ATP
IKKb = target: T2, IKKb (Homo sapiens, UniProt O14920); experiment: KiNativ cellular kinase profiling; assay type: cell-based; conditions: for Percent inhibition of kinase labeling by ATP-biotin: A375 cells, 1 μM, 3 hours, IKKb, labeling site Lys2; for inhibition at 1 µM: A-375, read-out: Percent inhibition of kinase labeling by ATP-biotin
T2 sequence (O14920 1-756): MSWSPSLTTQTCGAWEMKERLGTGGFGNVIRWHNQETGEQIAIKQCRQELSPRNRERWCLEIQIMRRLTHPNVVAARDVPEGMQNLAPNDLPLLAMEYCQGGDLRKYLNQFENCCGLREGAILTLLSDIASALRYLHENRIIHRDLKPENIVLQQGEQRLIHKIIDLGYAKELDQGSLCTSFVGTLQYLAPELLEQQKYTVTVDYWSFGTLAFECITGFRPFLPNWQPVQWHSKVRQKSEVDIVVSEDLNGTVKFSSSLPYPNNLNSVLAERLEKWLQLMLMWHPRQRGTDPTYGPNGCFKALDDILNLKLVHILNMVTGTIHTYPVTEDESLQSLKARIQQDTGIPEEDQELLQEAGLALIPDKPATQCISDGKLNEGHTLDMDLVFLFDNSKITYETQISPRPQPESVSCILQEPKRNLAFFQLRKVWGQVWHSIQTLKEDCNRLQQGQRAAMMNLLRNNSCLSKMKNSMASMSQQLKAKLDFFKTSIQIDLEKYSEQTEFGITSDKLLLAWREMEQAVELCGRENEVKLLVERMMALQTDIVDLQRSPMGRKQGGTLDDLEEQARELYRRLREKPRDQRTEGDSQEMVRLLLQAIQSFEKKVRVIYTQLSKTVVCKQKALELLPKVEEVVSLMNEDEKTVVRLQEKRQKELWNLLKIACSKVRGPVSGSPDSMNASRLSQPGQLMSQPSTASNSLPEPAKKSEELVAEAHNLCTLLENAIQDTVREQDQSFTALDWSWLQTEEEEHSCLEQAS

[1] = test system: c-Jun phosphorylation in HeLa and A375 cells; experiment: cellular c-Jun phosphorylation, statements for both assay formats; assay type: cell-based; conditions: relative to JNK-IN-5
KIT(L576P) = KIT(L576P) (Homo sapiens, UniProt P10721, L576P); experiment: KinomeScan dissociation constant; assay type: binding
JNK3 = JNK3 (Homo sapiens, UniProt P53779); experiment: intact protein mass spectrometry of inhibitor-labeled JNK3; assay type: binding; conditions: incubation with JNK3, electrospray mass spectrometry
[2] = test system: panel of 442 distinct kinases; experiment: KINOMEscan kinase-binding panel
NUAK1 = NUAK1 (Homo sapiens, UniProt O60285); experiment: follow-up IC50 determination after enzymatic panel; assay type: biochemical
Sequence of NUAK1 (O60285 whole entry): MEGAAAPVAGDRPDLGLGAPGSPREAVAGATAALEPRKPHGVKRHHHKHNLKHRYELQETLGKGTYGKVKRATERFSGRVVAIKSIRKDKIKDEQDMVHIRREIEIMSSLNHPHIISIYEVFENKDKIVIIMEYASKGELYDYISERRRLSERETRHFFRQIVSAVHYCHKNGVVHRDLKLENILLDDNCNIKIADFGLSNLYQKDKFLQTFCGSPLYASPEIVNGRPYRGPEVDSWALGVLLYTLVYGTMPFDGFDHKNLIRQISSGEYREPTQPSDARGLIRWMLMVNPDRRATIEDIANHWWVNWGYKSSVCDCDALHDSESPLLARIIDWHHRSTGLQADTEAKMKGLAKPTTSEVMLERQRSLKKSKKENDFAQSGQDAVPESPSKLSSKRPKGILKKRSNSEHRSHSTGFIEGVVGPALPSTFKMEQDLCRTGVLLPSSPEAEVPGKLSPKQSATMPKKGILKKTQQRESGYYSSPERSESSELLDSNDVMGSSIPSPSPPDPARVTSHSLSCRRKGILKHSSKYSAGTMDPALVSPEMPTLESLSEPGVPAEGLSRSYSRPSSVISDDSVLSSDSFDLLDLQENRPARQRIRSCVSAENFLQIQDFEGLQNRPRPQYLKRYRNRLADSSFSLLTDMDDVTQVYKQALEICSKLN

IRAK1 [3] = target: T3, IRAK1 (Homo sapiens, UniProt P51617); experiment: follow-up IC50 determination after enzymatic panel; assay type: biochemical
[4] = test system: potential additional kinase targets; experiment: follow-up biochemical and binding assays on potent binding targets; conditions: enzymatic assay or dissociation constant follow-up
IRAK1 [5] = target: T3, IRAK1; experiment: enzymatic kinase assay on potential off-target; assay type: biochemical; conditions: IC50 (nM) (enzymatic) IRAK1
ERK8 = ERK8 (Homo sapiens, UniProt Q8TD08); experiment: follow-up IC50 determination after enzymatic panel; assay type: biochemical
KIT(V559D,T670I) = KIT(V559D,T670I) (Homo sapiens, UniProt P10721, T670I/V559D); experiment: KinomeScan dissociation constant; assay type: binding
MET(M250T) = MET(M250T) (Homo sapiens, UniProt P08581, M1250T); experiment: enzymatic kinase assay on potential off-target; assay type: biochemical

Sequence of DNAPK (P78527 whole entry): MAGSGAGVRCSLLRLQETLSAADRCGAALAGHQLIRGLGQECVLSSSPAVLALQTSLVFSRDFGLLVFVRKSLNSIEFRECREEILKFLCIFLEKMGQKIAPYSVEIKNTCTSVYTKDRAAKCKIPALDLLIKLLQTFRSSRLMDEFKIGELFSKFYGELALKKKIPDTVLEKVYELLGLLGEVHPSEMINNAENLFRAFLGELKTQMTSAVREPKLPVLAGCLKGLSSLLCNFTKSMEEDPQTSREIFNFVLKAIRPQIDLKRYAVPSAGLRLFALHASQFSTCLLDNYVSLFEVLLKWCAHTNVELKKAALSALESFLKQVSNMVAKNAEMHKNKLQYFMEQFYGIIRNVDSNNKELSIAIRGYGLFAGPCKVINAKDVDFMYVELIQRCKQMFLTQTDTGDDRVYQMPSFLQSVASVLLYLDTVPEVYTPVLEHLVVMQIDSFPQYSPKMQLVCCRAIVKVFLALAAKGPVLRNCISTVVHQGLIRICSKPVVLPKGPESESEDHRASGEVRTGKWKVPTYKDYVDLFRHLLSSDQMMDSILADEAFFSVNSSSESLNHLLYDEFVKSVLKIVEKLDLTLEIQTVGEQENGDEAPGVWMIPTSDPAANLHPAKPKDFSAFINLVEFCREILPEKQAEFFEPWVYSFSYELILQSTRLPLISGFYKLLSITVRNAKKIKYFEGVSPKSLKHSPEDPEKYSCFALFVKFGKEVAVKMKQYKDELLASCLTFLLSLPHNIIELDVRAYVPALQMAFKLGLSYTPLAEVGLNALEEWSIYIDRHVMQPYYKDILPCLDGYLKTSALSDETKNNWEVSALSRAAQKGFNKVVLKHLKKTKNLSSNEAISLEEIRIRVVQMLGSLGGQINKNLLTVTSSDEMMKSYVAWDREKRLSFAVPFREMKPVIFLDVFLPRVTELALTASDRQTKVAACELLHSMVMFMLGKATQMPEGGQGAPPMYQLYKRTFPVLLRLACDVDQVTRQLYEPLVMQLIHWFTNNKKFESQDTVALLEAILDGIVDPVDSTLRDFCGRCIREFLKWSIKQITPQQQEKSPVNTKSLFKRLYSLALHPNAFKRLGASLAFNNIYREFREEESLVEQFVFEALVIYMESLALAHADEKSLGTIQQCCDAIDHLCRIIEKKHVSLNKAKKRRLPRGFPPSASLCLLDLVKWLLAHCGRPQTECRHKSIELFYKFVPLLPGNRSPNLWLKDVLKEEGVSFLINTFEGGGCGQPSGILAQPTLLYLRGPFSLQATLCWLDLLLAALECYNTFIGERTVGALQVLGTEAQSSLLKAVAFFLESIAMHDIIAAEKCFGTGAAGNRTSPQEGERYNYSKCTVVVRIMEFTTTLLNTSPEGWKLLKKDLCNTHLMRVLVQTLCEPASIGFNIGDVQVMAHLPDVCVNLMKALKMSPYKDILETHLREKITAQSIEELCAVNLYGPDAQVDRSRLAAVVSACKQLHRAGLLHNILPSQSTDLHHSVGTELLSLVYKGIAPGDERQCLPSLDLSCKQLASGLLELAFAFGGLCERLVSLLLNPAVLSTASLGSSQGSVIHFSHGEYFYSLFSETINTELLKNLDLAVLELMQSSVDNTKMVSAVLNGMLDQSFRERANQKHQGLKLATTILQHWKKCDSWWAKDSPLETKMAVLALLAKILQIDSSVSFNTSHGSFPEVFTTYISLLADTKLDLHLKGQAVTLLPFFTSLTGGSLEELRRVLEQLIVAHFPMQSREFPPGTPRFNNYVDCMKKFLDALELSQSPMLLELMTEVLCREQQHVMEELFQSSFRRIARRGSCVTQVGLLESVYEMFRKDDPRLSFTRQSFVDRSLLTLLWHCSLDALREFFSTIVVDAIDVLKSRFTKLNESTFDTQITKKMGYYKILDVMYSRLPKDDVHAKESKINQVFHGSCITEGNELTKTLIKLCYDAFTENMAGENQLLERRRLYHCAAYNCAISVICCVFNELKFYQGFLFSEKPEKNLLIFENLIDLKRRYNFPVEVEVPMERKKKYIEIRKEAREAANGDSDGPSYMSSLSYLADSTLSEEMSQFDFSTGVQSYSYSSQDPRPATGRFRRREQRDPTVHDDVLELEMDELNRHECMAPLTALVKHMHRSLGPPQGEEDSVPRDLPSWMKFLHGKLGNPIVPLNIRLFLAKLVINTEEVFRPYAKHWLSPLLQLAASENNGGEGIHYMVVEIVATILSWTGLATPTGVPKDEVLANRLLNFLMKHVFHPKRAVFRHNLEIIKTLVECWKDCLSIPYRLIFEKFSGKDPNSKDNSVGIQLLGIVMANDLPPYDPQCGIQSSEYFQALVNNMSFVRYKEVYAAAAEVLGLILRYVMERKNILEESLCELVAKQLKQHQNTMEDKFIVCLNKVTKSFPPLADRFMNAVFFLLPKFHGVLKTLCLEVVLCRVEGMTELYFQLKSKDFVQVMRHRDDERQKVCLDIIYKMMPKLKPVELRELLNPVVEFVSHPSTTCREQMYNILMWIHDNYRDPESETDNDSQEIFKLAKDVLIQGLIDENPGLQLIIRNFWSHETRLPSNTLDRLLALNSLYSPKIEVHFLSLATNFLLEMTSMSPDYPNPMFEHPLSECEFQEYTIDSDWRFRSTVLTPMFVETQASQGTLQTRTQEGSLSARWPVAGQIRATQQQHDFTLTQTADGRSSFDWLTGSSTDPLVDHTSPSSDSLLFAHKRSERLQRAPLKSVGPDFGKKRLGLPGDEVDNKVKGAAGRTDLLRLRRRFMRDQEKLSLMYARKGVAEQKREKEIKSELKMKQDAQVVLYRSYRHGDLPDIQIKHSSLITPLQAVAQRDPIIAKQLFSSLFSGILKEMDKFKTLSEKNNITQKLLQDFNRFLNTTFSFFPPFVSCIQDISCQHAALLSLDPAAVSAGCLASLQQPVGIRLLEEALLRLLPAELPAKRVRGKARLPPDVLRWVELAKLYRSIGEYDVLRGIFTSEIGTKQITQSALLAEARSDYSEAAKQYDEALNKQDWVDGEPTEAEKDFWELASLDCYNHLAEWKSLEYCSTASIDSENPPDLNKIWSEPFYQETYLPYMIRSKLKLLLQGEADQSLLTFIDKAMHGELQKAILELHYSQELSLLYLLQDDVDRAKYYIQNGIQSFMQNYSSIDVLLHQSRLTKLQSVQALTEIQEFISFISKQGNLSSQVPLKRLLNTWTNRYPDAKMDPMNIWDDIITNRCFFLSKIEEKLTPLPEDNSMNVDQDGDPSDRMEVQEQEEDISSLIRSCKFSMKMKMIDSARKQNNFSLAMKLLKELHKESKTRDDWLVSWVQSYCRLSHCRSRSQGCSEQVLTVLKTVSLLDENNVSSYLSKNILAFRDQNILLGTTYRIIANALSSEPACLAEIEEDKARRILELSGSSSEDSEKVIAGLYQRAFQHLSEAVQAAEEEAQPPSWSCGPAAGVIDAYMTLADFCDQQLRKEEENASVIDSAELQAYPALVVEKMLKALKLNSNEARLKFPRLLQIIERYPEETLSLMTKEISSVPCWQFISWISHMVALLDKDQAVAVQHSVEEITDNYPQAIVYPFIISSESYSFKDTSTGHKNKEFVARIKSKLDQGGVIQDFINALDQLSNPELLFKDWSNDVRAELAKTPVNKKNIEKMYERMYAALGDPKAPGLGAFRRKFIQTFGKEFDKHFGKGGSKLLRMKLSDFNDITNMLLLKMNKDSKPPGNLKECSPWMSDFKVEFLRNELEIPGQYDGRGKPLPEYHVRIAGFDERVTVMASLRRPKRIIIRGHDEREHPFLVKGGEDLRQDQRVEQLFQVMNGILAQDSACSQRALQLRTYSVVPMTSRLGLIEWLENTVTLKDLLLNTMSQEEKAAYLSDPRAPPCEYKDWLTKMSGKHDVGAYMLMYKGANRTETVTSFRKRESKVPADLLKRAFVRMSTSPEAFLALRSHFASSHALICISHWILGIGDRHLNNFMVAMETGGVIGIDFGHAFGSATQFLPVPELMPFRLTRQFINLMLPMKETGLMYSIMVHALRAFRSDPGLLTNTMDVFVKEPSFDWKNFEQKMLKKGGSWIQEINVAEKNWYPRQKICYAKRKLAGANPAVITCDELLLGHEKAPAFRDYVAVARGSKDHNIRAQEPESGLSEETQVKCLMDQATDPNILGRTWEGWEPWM
Sequence of p38a (Q16539 whole entry): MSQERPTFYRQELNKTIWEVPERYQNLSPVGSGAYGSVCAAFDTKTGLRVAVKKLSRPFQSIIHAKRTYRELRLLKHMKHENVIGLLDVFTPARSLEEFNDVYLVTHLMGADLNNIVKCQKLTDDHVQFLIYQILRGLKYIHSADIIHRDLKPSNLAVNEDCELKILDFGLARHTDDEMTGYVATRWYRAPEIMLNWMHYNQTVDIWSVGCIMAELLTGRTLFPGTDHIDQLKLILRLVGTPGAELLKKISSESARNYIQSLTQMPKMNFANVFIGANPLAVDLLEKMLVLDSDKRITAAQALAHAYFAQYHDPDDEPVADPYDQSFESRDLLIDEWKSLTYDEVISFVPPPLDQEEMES

Row | Compound | Percent inhibition of kinase labeling by ATP-biotin (p38a; labeling site Lys2) [%] | Percent inhibition of kinase labeling by ATP-biotin (p38a; labeling site Other) [%] | Percent inhibition of kinase labeling by ATP-biotin (DNAPK; first of two table lines) [%] | Percent inhibition of kinase labeling by ATP-biotin (DNAPK; second of two table lines) [%] | Percent inhibition of kinase labeling by ATP-biotin (PIP4K2C; first of two table lines) [%] | Percent inhibition of kinase labeling by ATP-biotin (PIP4K2C; second of two table lines) [%] | Percent inhibition of kinase labeling by ATP-biotin (PIK3C3; first of two table lines) [%] | Percent inhibition of kinase labeling by ATP-biotin (PIK3C3; second of two table lines) [%] | Percent inhibition of kinase labeling by ATP-biotin (IKKb) [%] | inhibition at 1 µM (IKKb) [%] | further results
1 | CCC(=O)Nc1cccc(C(=O)Nc2ccc(Nc3nccc(-c4cccnc4)n3)cc2)c1 [JNK-IN-6] | 32.6 | 12.4 | 51.1 | 31.7 | −4.7 | 35.7 | 26.5 | 3.1 | 33.4 |  | protection of JNK from labeling by ATP-biotin (JNK): incapable of protecting JNK from labeling by ATP-biotin; fold loss in potency / fold higher IC50 for cellular JNK inhibition [1]: 50 fold
2 | CN(C)C/C=C/C(=O)Nc1cccc(C(=O)Nc2ccc(Nc3nccc(-c4cccnc4)n3)cc2)c1 [JNK-IN-7] |  |  |  |  |  |  |  |  |  | -10.1 | Kd (KIT(L576P)): 40 nM; covalent modification of JNK3 (mass spectrometry) (JNK3): addition of a single molecule of inhibitor to the protein and labeling of Cys154; number of kinases with binding inhibition of 95% or more ([2]; 1.0 μM): approximately 14 kinases; IC50 (NUAK1): < 200 nM; IC50 (IRAK1 [3]): < 200 nM; number of additional kinases with Kd or IC50 of 100 nM or less [4]: eight; IC50 (IRAK1 [5]): ~10 nM; IC50 (ERK8): < 200 nM
3 | Cc1cc(NC(=O)c2cccc(NC(=O)/C=C/CN(C)C)c2)ccc1Nc1nccc(-c2cccnc2)n1 [JNK-IN-8] |  |  |  |  |  |  |  |  |  | -6.5 | Kd (KIT(V559D,T670I)): 56 nM; IC50 (MET(M250T)): > 10 µM
4 | CN(C)C/C=C/C(=O)Nc1cccc(C(=O)Nc2ccc(Nc3nccc(-c4c(-c5ccccc5)nn5ccccc45)n3)cc2)c1 [JNK-IN-11] |  |  |  |  |  |  |  |  |  | -11.2 | 
5 | CN(C)C/C=C/C(=O)Nc1cccc(C(=O)Nc2ccc(Nc3nccc(/C(C#N)=C4\Nc5ccccc5S4)n3)cc2)c1 [JNK-IN-12] | −28 | −13.8 | −65.4 | −80.7 | 43.9 | 42.6 | 7.5 | −0.5 | −97.5 |  | S (10) score (ratio number of kinases inhibited more than 90 percent) ([2]; screening concentration 1 μM): 0.025
